Compounds with a hit are over-represented: about 3.2% of the library has one in this group of screens.
Plk1 PBD FP: Plk1 polo box domain binding inhibitors, primary screen, biochemical, fluorescence polarization. 97,000 compounds, 0.13% hits. inhibition, %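 (tested at about 20 µM)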. AID 693, 2007. Plk1 PBD phosphopeptide binding. Serine/threonine-protein kinase PLK1 (Homo sapiens), P53350; in the data active means inhibition above about 34%, passing the limit was not always enough
PLK1 kinase inh: human PLK1 kinase inhibitors, primary screen, biochemical, TR-FRET. recombinant PLK1 kinase, TR-FRET peptide phosphorylation. inhibition, % at 10 µM. 97,000 compounds, 0.53% hits. AID 619, 2007;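 active means inhibition of 50% or more in the single-concentration screen; inactive means inhibition below 50%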
EphB4 antag: EphB4-ephrin-B2 interaction antagonists, primary screen, biochemical, TNYL-RAW peptide probe, fluorescence polarization; Ephrin type-B receptor 4 (Homo sapiens), P54760; EphB4 LBD / TNYL-RAW-Alexa532 peptide; inhibition, % at 7 µM; 97,000 compounds, 0.15% hits;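 active means inhibition above the screen-wide mean inhibition plus 3 SD, cut at about 15% in these data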
Rev-RRE block: HIV-1 Rev-RRE binding inhibitors, primary screen, biochemical, FRET, protein-RNA interaction; P05866; Rev peptide-RRE RNA binding; inhibition, % at 8 µM; 97,000 compounds, 0.79% hits; AID 704, 2007;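 active means inhibition above the screen-wide mean plus 3 SD, cut at about 35% in these data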
Target sequence (P05866 whole entry, looked up): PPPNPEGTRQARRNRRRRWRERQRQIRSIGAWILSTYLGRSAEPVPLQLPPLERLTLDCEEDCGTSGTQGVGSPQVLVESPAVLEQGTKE
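Test system: Cy5-tagged RRE RNA duplex with fluorescein-tagged Rev peptide | Read-out: % inhibition of FRET ratio versus controls | Probe or stimulus: Labelled Rev peptide | Incubation: 5 min RNA-compound premix plus 15 min binding step, 25 °C | Technique: FRET fluorescence readout | Benchmarks: DMSO low control, neomycin B high control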
hDAT+cocaine: changed hDAT dopamine uptake under cocaine IC80, either direction, primary screen, cocaine antagonist project, cell-based, LLC-PK1 hDAT, [14C]-dopamine uptake, MLSMR; 110,000 compounds, 1.3% hits; B-score at 10 µM; LLC-PK1 hDAT cells, [14C]-dopamine uptake with cocaine IC80; actives deviate in either direction; Sodium-dependent dopamine transporter (Homo sapiens), Q01959;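 active means Z score or B-score, a plate-position-corrected score, falls beyond the plate's 99.7% confidence bounds, in either direction; inactive means both scores lie inside the 99.7% bounds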
FAK blocker: FAK kinase inhibitors, primary screen, biochemical | biochemical FAK kinase activity assay | Focal adhesion kinase 1 (Homo sapiens), Q05397 | 97,000 compounds, 0.84% hits | inhibition, %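 (tested at 7 µM)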
FAK inh conf: FAK kinase inhibitors, retest, confirmation, biochemical; FAK kinase biochemical inhibition assay; shares compounds with FAK blocker; inhibition, % at 7 µM; 750 compounds, 28% hits
A number is an active result; . = inactive; / = not tested or not shown; [ ] = dose if it differs, or a comment. Unless noted, no stated cut-off is given here; in the data, active means inhibition above about 19%; inactive means the rest.

SMILES | Plk1 PBD FP | PLK1 kinase inh | EphB4 antag | Rev-RRE block | hDAT+cocaine | FAK blocker | FAK inh conf
COc1ccc(C(=O)c2sc3nc(-c4ccccc4)ccc3c2N)cc1OC | . | . | . | 97[fluorescence artefact?] | . | 59 | 34
Cc1ccc2nc(-c3ccc(NC(=O)CSc4ccccc4)cc3)[nH]c2c1 | . | . | . | . | . | 32 | .
O=C1c2ccccc2-c2onc3c(Oc4ccccc4)cc(O)c1c23 | . | . | . | . | / | . | /
N#Cc1c(-c2cccs2)cc(C2CC2)nc1SCC(N)=O | . | . | . | . | . | . | /
Cc1ccnc(N2CCC(C(=O)NNC(=O)c3ccccc3C)CC2)n1 | . | . | . | . | . | . | /
COc1ccccc1CNC(=O)C(CCSC)NC(=O)C1CCC(C)CC1 (stereo unspecified) | . | . | . | . | . | . | /
CCn1c(=O)c2c(cnn2C)c2ccccc21 | . | . | . | . | . | 32 | .
Cc1cc(NC(=O)Cc2cccs2)no1 | . | . | . | . | / | 40 | 28
Cc1ccc2c(n1)sc1c(N)ncnc12 | . | . | . | . | . | 49 | .
Cc1n[nH]c(C)c1N=Nc1cc(Cl)ccc1Cl | . | 54 | . | . | . | 41 | 21
COc1ccc(/C=N/NC(=O)CCCOc2ccc(Cl)cc2Cl)cc1[N+](=O)[O-] | . | . | . | . | / | 23 | .
C=CCn1c2ccccc2c2nnc(SCC(=O)NC(C(=O)OC)C(C)C)nc21 (stereo unspecified) | . | . | . | . | . | . | /
CCCCc1nc2n[nH]c(N)c2c2c1CCC2 | . | . | . | . | . | 20 | .
CCn1c(=O)c(C(=O)Nc2nc3ccccc3[nH]2)c(O)c2ccccc21 | . | . | . | . | . | 23 | 21
COCCNC(=O)C(c1ccc(C)o1)N(C(=O)c1snc(C(N)=O)c1N)c1cc(C)cc(C)c1 (stereo unspecified) | . | . | . | . | . | 23 | .
Cn1c(C(=O)N2CCN(C(=O)c3ccco3)CC2)cc2c(=O)n(C)c3ccccc3c21 | . | . | . | . | 2.2 | 19 | .
COc1ccc(Br)cc1CNc1ccc(O)cc1 | . | . | . | . | . | 47 | .
Cc1cc2c(c(SCC(=O)NCCc3ccccc3)n1)C(=O)OC2 | . | . | . | . | . | . | /
O=C(O)c1ccc(N2CCCCC2)cc1 | / | / | / | / | . | / | /
Cc1ccccc1Cn1c2ccccc2c2cn[nH]c(=O)c21 | . | . | . | . | . | 20 | .
COc1ccc2[nH]c3nc(SCc4nnc(-c5ccc(C)cc5)o4)nnc3c2c1 | . | . | . | . | . | . | /
Cc1cc(OCC(=O)Nc2ccc(N3CCCC3)cc2)cc(C)c1Cl | . | . | . | . | . | 33 | .
O=C(CSc1nc2ccccc2c(=O)n1Cc1ccco1)N1CCCCCC1 | . | . | . | . | . | 36 | .
O=[N+]([O-])c1cccc(/C=C/c2nc3ccc([N+](=O)[O-])cc3[nH]2)c1 | . | . | . | . | . | 34 | 21
O=C(Nc1ccc(F)cc1)Nc1nnc(-c2ccncc2)s1 | . | . | . | . | . | 30 | .
SMILES | Plk1 PBD FP | PLK1 kinase inh | EphB4 antag | Rev-RRE block | hDAT+cocaine | FAK blocker | FAK inh conf
NC(=O)CC(NC(=O)c1ccccc1)C(=O)O (stereo unspecified) | / | / | / | / | . | / | /
CSc1nc(N)nc(SCC(=O)c2ccccc2)c1C#N | . | . | . | . | . | . | /
CCCCNC(=O)Nc1cc(C(=O)OC)ccc1Cl | . | . | . | . | . | . | /
COc1cccc(C2=CC(c3ccc(N(C)C)cc3)n3ncnc3N2)c1 (stereo unspecified) | . | . | . | . | . | . | /
COC(=O)CCC(=O)c1oc2ccc(Br)cc2c1N | . | . | . | . | . | . | /
O=C(CN(Cc1ccccc1)C(=O)c1ccco1)NCc1ccc(F)cc1 | . | . | . | . | . | . | /
CSc1nc(SCC(=O)NC(c2ccccc2)c2ccccc2)c2c3c(sc2n1)CN(C)CC3 | . | . | . | . | . | 24 | .
Brc1ccc2ncnc(Nc3ccc(N4CCOCC4)cc3)c2c1 | . | . | . | . | . | 20 | .
CC(=O)NC(CC(C)C)C(=O)NC(CO)C(=O)NC(CCC(=O)O)C(=O)NC(C)C(=O)NC(CC(C)C)C(N)=O (stereo unspecified) | / | / | / | / | . | / | /
CCCCc1c(C)c2ccc(OC)c(/C(C)=N\O)c2oc1=O | . | . | . | . | / | . | /
Cc1cc2c(C)nc(-c3ccccc3)nc2o1 | . | . | . | . | . | 25 | .
CSC1=NCCN1C(=O)c1ccc(S(=O)(=O)N(C)C)cc1 | . | . | . | . | . | . | /
Cc1ccc(NC(=O)COc2ccc(/C=N/NC(=O)CSCc3ccccc3)cc2)cc1 | . | . | . | . | . | 20 | .
COc1ccc2nc3oc(C(=O)NCc4cccs4)cc3cc2c1 | . | . | . | . | . | 32 | .
O=C(Nc1ccccc1)ON=C1c2ccccc2-c2ccccc21 | . | . | . | . | . | 41 | .
O=C(Nc1cccc([N+](=O)[O-])c1)C12CC3CC(C1)CC(n1cnc([N+](=O)[O-])n1)(C3)C2 | . | . | . | . | . | . | /
CCOC(=O)c1c(NC(=O)OC)sc2c1CCC2 | . | . | . | . | . | . | /
C=CCn1c(NC(=O)c2ccccc2Cl)c(C#N)c2nc3ccccc3nc21 | . | . | . | . | . | 20 | .
CCn1c(=O)c(-c2ccccc2)c(O)c2ccccc21 | . | . | . | . | . | . | /
NC(=S)n1[nH]c(-c2ccc([N+](=O)[O-])cc2)c(N=Nc2ccc(O)cc2)c1=O | . | . | . | . | / | . | /
CCC(=O)c1c[nH]c(C(=O)NCCCn2ccnc2)c1 | . | . | . | . | . | . | /
COc1ccccc1-c1cc(N)n[nH]1 | . | . | . | . | . | 25 | .
COc1ccc(OC)c(S(=O)(=O)N2CCC(C(=O)NCCc3ccccc3)CC2)c1 | . | . | . | . | . | . | /
CC(C)Cc1nc2n[nH]c(N)c2c2c1CCC2 | . | 50 | . | . | . | 19 | .

Source: PubChem BioAssay (several laboratories)
